SMARCA2 activ – SMARCA2 (BRM) function activators, primary screen, cell-based, luminescence, high throughput | activation, % at 9.1 µM | 370,000 tested, 1% active | AID 652017, 2013 | MG213 cells, MMTV-luciferase reporter, dexamethasone, overnight; in the data active = activation above about 7.8%;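 also: 0% = vehicle wells and 100% = reference activator wells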
DAX1 inh-1 – DAX1 (NR0B1) inhibitors, primary screen, cell-based, HEK293, Gal4-DAX1, luciferase luminescence; Nuclear receptor subfamily 0 group B member 1 (Homo sapiens), P51843; HEK293 Gal4-DAX1 luciferase reporter; inhibition, % at 6.75 µM; 340,000 tested, 0.99% active; AID 504766, 2011;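 active = inhibition above the mean over all tested compounds plus 3 SD, cut at about 4.2% in these data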;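 also: 0% = DAX1-transfected cells with DMSO and 100% = empty-vector control cells with DMSO; inhibition shows as a rise in luminescence from relieved DAX1 repression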
NR2E3 ag-1 – inhibitors of NR2E3-RetCOR corepressor binding, primary screen, NR2E3 agonist project, biochemical, TR-FRET, GST-NR2E3, biotin-RetCOR; 1536-well; inhibition of corepressor binding, % at 4.78 µM; 320,000 tested, 0.12% active; AID 2300, 2010;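 active = percent inhibition above the cutoff of mean plus 3 SD of all tested compounds, set per screening campaign, cut at about 20% in these data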;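 also: 0% = DMSO wells and 100% = biotin wells as full block of FRET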
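Test system: GST-NR2E3 and biotin-RetCOR proteins | Quantity: 1.35 nM GST-tagged NR2E3 final | Medium: Tris pH 7.5 | Also added: 7 nM biotin-RetCOR | Dosing: Compound at 4.8 µM, single dose | Timing: 5 h at 4 °C | Detection: Time-resolved FRET | Read-out basis: Percent inhibition | Benchmarks: Biotin wells as high control, 0.6% DMSO wells as low control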
JMJD2C inh – inhibitors of GASC-1 histone demethylase, primary screen, biochemical, fluorescence, DELFIA europium; Lysine-specific demethylase 4C (Homo sapiens), Q9H3R0; GST-JMJD2C(1-420) H3K9me3 demethylation; inhibition, % at 2.35 µM; 330,000 tested, 0.069% active; AID 2099, 2009;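 active = more than half of a compound's replicate wells show inhibition beyond 50%, single wells judged on their own value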;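 also: signal counts dimethyl H3K9 product captured on neutravidin plate; 0% = median of DMSO wells and 100% = 0.3 times that DMSO median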
Target sequence (Q9H3R0 1-420 limits assumed): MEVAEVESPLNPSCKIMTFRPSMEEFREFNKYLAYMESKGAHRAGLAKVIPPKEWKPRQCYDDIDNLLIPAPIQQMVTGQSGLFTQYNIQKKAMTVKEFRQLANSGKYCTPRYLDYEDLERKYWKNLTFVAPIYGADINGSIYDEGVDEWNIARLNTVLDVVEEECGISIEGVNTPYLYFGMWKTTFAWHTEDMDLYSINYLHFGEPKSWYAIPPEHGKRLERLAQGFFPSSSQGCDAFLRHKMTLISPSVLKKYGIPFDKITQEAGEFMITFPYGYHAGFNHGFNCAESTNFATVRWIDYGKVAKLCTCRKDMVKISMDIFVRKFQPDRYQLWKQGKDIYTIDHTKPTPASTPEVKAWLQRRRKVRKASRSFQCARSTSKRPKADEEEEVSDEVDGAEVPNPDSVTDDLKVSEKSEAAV
NR2E3 ag-2 – NR2E3 agonists in two-hybrid cells, primary screen, cell-based, luminescence, CHO-S, Gal4-NCOR/VP16-NR2E3; luciferase; inhibition of corepressor binding, % at 3.98 µM; 360,000 tested, 0.35% active; AID 602229, 2012;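 active = inhibition above the mean of all tested compounds plus 3 SD, cut at about 70% in these data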;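 also: 0% = DMSO with NR2E3 transfected cells and 100% = cells lacking NR2E3 construct; higher means lower luciferase signal from less NR2E3 corepressor binding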
DAX1 inh-2 – DAX1 (NR0B1) inhibitors on StAR promoter, primary screen, cell-based, luminescence, SF-1 (NR5A1), full-length DAX-1; HEK293T StAR-luciferase reporter, SF-1/DAX-1 repression relief; inhibition, % at 6.8 µM; 370,000 tested, 1.1% active; AID 652010, 2013;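 active = inhibition above the mean over all tested compounds plus 3 SD, cut at about 3.6% in these data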;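 also: 0% = DAX-1 cells with DMSO and 100% = cells lacking DAX-1 with DMSO; higher inhibition means more luminescence from relief of DAX-1 repression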
SMARCA2 conf – SMARCA2 (BRM) function activators, confirmation, cell-based, luminescence, triplicate; shares compounds with SMARCA2 activ; MG213 cells, MMTV-luciferase with dexamethasone, overnight; MG213 cells expressing E1A, Rb sequestered; DMSO wells 0%, reference activator 100%; activation, % at 9.1 µM; 3,500 tested, 30% active;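 active = activation above its plate's cutoff, the mean activation of tested wells plus 3 SD, cut at about 7.9% in these data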
GAL4-VP16 Luc – GAL4-VP16 luciferase reporter activation, counter-screen for SMARCA2 (BRM) activator project, cell-based, pG5luc, luminescence, high throughput; shares compounds with SMARCA2 activ; HEK293 GAL4-VP16 pG5luc reporter; scaled: DMSO wells 0%, SAHA wells 100%; activation, % at 9.1 µM; 3,500 tested, 41% active; AID 686939, 2013;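 active = activation above the solvent-only control well mean plus 3 SD, averaged across control plates, cut at about 5.2% in these data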
* marks the source's active call; other numbers are inactive results; ? = inconclusive; nt = no result shown. An excerpt weighted towards active compounds, which were near 3.2% of everything screened.

SMILES | SMARCA2 activ | DAX1 inh-1 | NR2E3 ag-1 | JMJD2C inh | NR2E3 ag-2 | DAX1 inh-2 | SMARCA2 conf | GAL4-VP16 Luc
CN(C)c1ccc(CNn2cnnc2SCc2ccccc2F)cc1 | 10* | 2 | -1 | -11 | -36 | 0 | 2 | 3
CC1=CC2=NC(=O)/C(=C\c3cc(C)n(-c4cccc(Cl)c4)c3C)C(=N)N2O1 | 9.1* | -3 | -3 | -2 | 30 | -1 | -4 | 2
CCn1cc([N+](=O)[O-])c(C(=O)Nc2ccc3c(c2)OCCO3)n1 | -2 | 0 | 3 | -9 | -38 | 1 | nt | nt
Cc1cccc(OC(C)CCN2CCC(C(O)(c3ccccc3)c3ccccc3)CC2)c1 (stereo not drawn) | -5 | nt | nt | nt | nt | 0 | nt | nt
CCOc1ccc(CCNC(=O)COC(=O)c2cccc(N(C)C)c2)cc1OCC | 8.1* | 0 | 1 | -5 | -128 | 3 | 3 | 8.7*
COc1cc(-c2cc(NC=O)c3ncc(-c4ccc(C(C)=O)cc4)n3c2)ccc1O | 14* | nt | nt | nt | 31 | -1 | 21* | 5
CC(C)(C)c1ccc(C(=O)Nc2cccc(C(=O)N3CCOCC3)c2)cc1 | 6 | -1 | 4 | 8 | -40 | 0 | nt | nt
O=C(Nc1ccc(Cl)cc1)c1ccc2c(=O)n3c(nc2c1)CCCCC3 | -1 | -1 | 0 | -14 | -9 | -1 | nt | nt
NC(=O)c1cc2c(s1)-c1cc(Cl)ccc1SC2 | -3 | 1 | 1 | -19 | -36 | 2 | nt | nt
CC(=O)Nc1ccc(S(=O)(=O)Oc2cccc(N3C(=O)C4CCCCC4C3=O)c2)cc1 (stereo not drawn) | -5 | 2 | 0 | -11 | 25 | 0 | nt | nt
CC(=O)c1nn(-c2cccc(Br)c2)cc1C(=O)c1ccco1 | 8.4* | 0 | 4 | 1 | -2 | -1 | -3 | 1
COc1ccc(CN(CCN2CCOCC2)C(=O)c2ccccc2C)cc1OC | -4 | nt | nt | nt | nt | 0 | nt | nt
COc1ccccc1CNC(=O)N1CCC(c2nc3ccc(Cl)cc3[nH]2)CC1 | -4 | nt | nt | nt | nt | -2 | nt | nt
CN1CCCC1CCNc1ccc2sc3ccccc3c(=O)c2c1 (stereo not drawn) | 11* | 1 | -1 | -4 | -9 | 2 | 14* | 7.5*
C=CCn1c(-c2ccccc2)c[nH]c1=S | 13* | 2 | 3 | 5 | -63 | 0 | 5 | 6.0*
CC(=O)c1ccc(N2CCN(C(=S)NCCCN(C)C)CC2)cc1 | 8.2* | 0 | -1 | ? | -4 | 0 | 0 | 3
Cc1csc2ncc(C(=O)NCCc3ccccc3)c(=O)n12 | 1 | 2 | -1 | -13 | -61 | 3 | nt | nt
Cc1cc(NC(=O)C(C)SCC(=O)O)no1 (stereo not drawn) | -2 | 0 | 0 | 9 | -8 | 1 | nt | nt
COC(=O)c1c(C)[nH]c(C(=O)/C=C/c2ccccc2F)c1C | 15* | 4 | 2 | -4 | -92 | 1 | 9.1* | 9.7*
Cc1cc2nc(-c3nnnn3-c3c(C)cccc3C)c(=O)[nH]c2cc1C | 8.0* | nt | nt | nt | -8 | 0 | -3 | 1
O=C(/C=C/c1ccco1)Nc1cccnc1Cl | 9.3* | 4 | 3 | -4 | -74 | 1 | 6 | 6.8*
c1ccc2[nH]c(-c3ccc4c(c3)OCO4)nc2c1 | 8.1* | nt | 2 | -13 | -96 | 2 | 22* | 12*
Cc1ccc(-c2nc3ncccn3c2NC(=O)c2ccc(F)cc2)cc1 | -1 | nt | nt | nt | nt | -1 | nt | nt

Assay outcomes (PubChem)
